# Laboratory results as given in ChEMBL document CHEMBL1629654, “Breakthrough Aspergillus fumigatus and Candida albicans double infection during caspofungin treatment: laboratory characteristics and implication for susceptibility testing” (2009).
# The source made the active and inactive calls. The rule behind the calls is not given here.
# Legend:
# Candida albicans [1] = test: Antimicrobial activity against Candida albicans isolate R after 48 hrs by EUCAST microdilution method; assay type: functional
# Outline: (§1)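 EUCAST broth microdilution, plates read spectrophotometrically at 490 nm. MIC is the lowest dilution giving 50% growth inhibition. C. krusei […] control included in each run.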
# Candida albicans [2] = test: Antimicrobial activity against Candida albicans isolate R after 24 hrs by microdilution method; assay type: functional
# Outline: (§2)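 Broth microdilution in microtiter plates, read spectrophotometrically at 490 nm. MIC taken as the lowest drug dilution giving 50% growth inhibition. C. krusei […] run as control in each run. Read at 24 h and 48 h; trailing growth noted at 48 h.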
# Candida albicans [3] = test: Antimicrobial activity against Candida albicans isolate R after 48 hrs by microdilution method; assay type: functional; outline: as §2
# Candida albicans [4] = test: Antimicrobial activity against Candida albicans isolate C after 24 hrs by microdilution method; assay type: functional; outline: as §2
# Candida albicans [5] = test: Antimicrobial activity against Candida albicans isolate C after 48 hrs by EUCAST microdilution method; assay type: functional; outline: as §1
# Candida albicans [6] = test: Antimicrobial activity against Candida albicans isolate C after 48 hrs by microdilution method; assay type: functional; outline: as §2
# Candida albicans [7] = test: Antimicrobial activity against Candida albicans isolate R after 48 hrs by Etest; assay type: functional
# Outline: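 Etest on RPMI 1640 agar with 2% glucose, performed according to the manufacturer's recommendations.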
# Candida albicans [8] = test: Antimicrobial activity against Candida albicans isolate C after 48 hrs by Etest; assay type: functional
# Outline: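 Etest on RPMI 1640 agar with 2% glucose, run per the manufacturer's instructions. Index and control clinical blood isolates were tested in parallel.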
# Candida albicans [9] = test: Antimicrobial activity against Candida albicans isolate S infected in NMRI mouse assessed as decrease in kidney bacterial burden at 50 mg/kg, ip measured on day 4; assay type: functional, organism-based; set-up: dose 50 mg/kg
# Candida albicans [10] = test: Antimicrobial activity against Candida albicans isolate R infected in NMRI mouse assessed as decrease in kidney bacterial burden at 50 mg/kg, ip measured on day 4; assay type: functional, organism-based; set-up: dose 50 mg/kg
# Outline: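 NMRI mice (26–30 g), seven per group, were inoculated iv on day 0 with C. albicans (1 × 10^5 CFU). They received ip treatment on days 1–3 with anidulafungin 12 mg/kg or fluconazole 50 mg/kg; controls received saline. On day 4, kidneys were homogenised in saline and CFU counted by spot plating of 10-fold dilutions. Results are log10 CFU/ml; detection limit 50 CFU/ml; Mann-Whitney test.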
smiles,measurement,setting,value
C[C@@H](c1ncncc1F)[C@](O)(Cn1cncn1)c1ccc(F)cc1F [VORICONAZOLE],MIC,Candida albicans [1],≤ 0.03 µg/mL
same,MIC,Candida albicans [2],≤ 0.03 µg/mL
same,MIC,Candida albicans [3],≤ 0.03 µg/mL
same,MIC,Candida albicans [4],≤ 0.03 µg/mL
same,MIC,Candida albicans [5],≤ 0.125 µg/mL
same,MIC,Candida albicans [6],≤ 0.03 µg/mL
C[C@@H]1[C@H](O)[C@@H](C)/C=C/C=C/C=C/C=C/C=C/C=C/C=C/[C@H](O[C@@H]2O[C@H](C)[C@@H](O)[C@H](N)[C@@H]2O)C[C@@H]2O[C@](O)(C[C@@H](O)C[C@@H](O)[C@H](O)CC[C@@H](O)C[C@@H](O)CC(=O)O[C@H]1C)C[C@H](O)[C@H]2C(=O)O [AMPHOTERICIN B],MIC,Candida albicans [7],0.25 µg/mL
same,MIC,Candida albicans [8],0.125 µg/mL
OC(Cn1cncn1)(Cn1cncn1)c1ccc(F)cc1F [FLUCONAZOLE],MIC,Candida albicans [1],≤ 0.125 µg/mL
same,MIC,Candida albicans [2],≤ 0.125 µg/mL
same,Activity,Candida albicans [9],Active
same,MIC,Candida albicans [3],≤ 0.125 µg/mL
same,MIC,Candida albicans [4],0.25 µg/mL
same,MIC,Candida albicans [5],0.125 µg/mL
same,MIC,Candida albicans [6],≤ 0.25 µg/mL
same,Activity,Candida albicans [10],Active
